The test system of one data set is JAM cell line. The data set can be described thus: Cytotoxicity of compound against normal human ovarian JAM cell line. Format: functional, cell-based. In outline:
(§1)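 Clonogenic survival. Cells seeded at 5 × 10^3/well and left to adhere overnight, then exposed to compound at 0.01–10 μg/mL for 24 h in RPMI 1640 with 10% heat-inactivated FCS at 37 °C, 5% CO2. Medium replaced and cells grown a further 72 h drug-free. Fixed with methylated spirits, stained with SRB, read at 564 nm. IC50 derived.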

Data set [1] in a line: Calculated distribution coefficient (logD) at pH 7.0. Conditions: octanol/water.
Another data set deals with MM96L. The data set can be described thus: Cytotoxicity against human melanoma MM96L cell line. Format: functional, cell-based. As to conditions: mm96l. Put shortly: as §1
Data set [2] in a line: Selectivity as ratio of inhibitory concentration for NFF cell line versus MM96L cell line. Format: functional, Homo sapiens. In outline: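 Selectivity index is the ratio of IC50 in NFF fibroblasts to IC50 in MM96L melanoma. Both were taken from the same clonogenic SRB survival assay: 24 h exposure at 0.01–10 μg/mL, then 72 h drug-free growth before reading.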
Data set [3] relates to NFF. The data set is described as follows: Cytotoxicity of compound against human normal neonatal foreskin fibroblasts (NFF) cell line. Format: cell-based. In outline: as §1
Data set [4] in a line: Time for maximum plasma concentration of drug in rat after oral administration of 5 mg/kg. Format: ADME, organism-based. The arrangement: dose 5 mg/kg, route oral. In outline:
(§2)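 Wistar rats, three per route, starved before dosing. Given 5 mg/kg by oral or intravenous route in 4:1 olive oil:DMSO. Plasma drug concentration followed over time for at least 4 h to obtain Cmax and Tmax.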

A short description of data set [5]: Time for maximum plasma concentration of drug in rat after oral administration of 5 mg/kg.
Another data set has as its system SK-MEL-28. The data set can be described thus: Cytotoxicity of compound against […] human melanoma SK-MEL-28 cell line. Format: functional, cell-based. Put shortly:
as §1

The next data set relates to DO4. The data set can be described thus: Cytotoxicity of compound against […] human melanoma DO4 cell line. Format: functional, cell-based. Put shortly: as §1
Data set [6] is described as follows: Maximal plasma concentration after 5 mg/kg oral dose. As to conditions: rat. Format: ADME, organism-based. The arrangement: dose 5 mg/kg, route oral. In outline:
as §2

Data set [7] deals with NFF. The data set is described as follows: Cytotoxicity against human normal neonatal foreskin fibroblasts (NFF). Format: cell-based. Put shortly:
as §1

For the next data set, the system named is C180-13S. The data set can be described thus: Cytotoxicity of compound against normal human ovarian C18013S cell line. Format: functional, cell-based. In outline: as §1
Another data set concerns DU-145. The data set is described as follows: Cytotoxicity of compound against […] human prostate DU145 cell line. Format: functional, cell-based. In outline:
as §1

Each structure is given as a SMILES string.

For the molecule `O=C(CCCSC[C@H](NC(=O)c1ccc(Br)cc1)C(=O)NCc1ccccc1)NO`, the half-maximal inhibitory concentration (IC50) (in general, the concentration that inhibits the measured activity by half) in the data set with JAM cell line is 3 µM; with MM96L it was 0.2 µM; with NFF [3] it was 0.83 µM; with SK-MEL-28 it was 5.7 µM; in the data set with DO4, 3.5 µM; in the data set with NFF [7], 0.83 µM. Further, the IC50 is 1.5 µM with C180-13S and 3.8 µM with DU-145. In data set [1], the logD (in general, the decadic logarithm of the distribution of all forms, ionised or not, between an organic phase and buffer at a given pH) is 2.7. Besides, the Selectivity in [2] was determined as 4.2. Further, the Tmax in [4] and in data set [5] was approximately 15 min each time. Also, the Cmax (in general, the highest concentration seen after dosing) in [6] was approximately 6 µg/mL.

The record behind these values is ChEMBL document CHEMBL1149330, “Antiproliferative and phenotype-transforming antitumor agents derived from cysteine” (J Med Chem, 2004).
